Reference: ChEMBL document CHEMBL1148798, “High-efficacy 5-HT1A agonists for antidepressant treatment: a renewed opportunity” (J Med Chem, 2007)

Assays:
[1] = target: T1, 5-hydroxytryptamine receptor 1A (Homo sapiens) (UniProt P08908); assay: Agonist activity at human 5HT1A receptor expressed in C6 cells assessed as stimulation of [35S]GTP-gamma-S binding relative to 5-hydroxytryptamine; type: functional, cell-based
T1 sequence (whole entry): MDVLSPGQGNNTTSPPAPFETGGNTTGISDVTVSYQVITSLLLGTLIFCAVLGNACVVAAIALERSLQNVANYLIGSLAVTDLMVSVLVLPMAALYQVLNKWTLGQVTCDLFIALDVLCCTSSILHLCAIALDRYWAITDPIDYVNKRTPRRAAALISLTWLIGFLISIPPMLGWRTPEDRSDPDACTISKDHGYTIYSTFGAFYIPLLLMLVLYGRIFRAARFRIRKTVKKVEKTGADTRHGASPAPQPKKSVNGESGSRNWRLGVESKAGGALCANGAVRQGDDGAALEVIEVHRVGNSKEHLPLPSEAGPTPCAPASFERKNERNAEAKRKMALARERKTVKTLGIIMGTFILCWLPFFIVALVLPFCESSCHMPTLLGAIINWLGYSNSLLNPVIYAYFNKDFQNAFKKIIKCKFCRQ
In short: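 Membranes from C6-glial cells expressing h5-HT1A, diluted 20-fold in 20 mM HEPES with 30 µM GDP, 100 mM NaCl, 3 mM MgCl2, 0.2 mM ascorbic acid (16-38 µg protein). Compound preincubated 30 min at 25 °C, then 500 pM [35S]GTPγS added. Six concentrations tested. Nonspecific binding with 10 µM GTPγS.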

[2] = target: T2, 5-hydroxytryptamine receptor 1A (Homo sapiens, UniProt P08908); assay: Agonist activity at human 5HT1A receptor expressed in C6 cells assessed as stimulation of [35S]GTPgammaS binding; type: functional, cell-based
T2 sequence (P08908 whole entry): T1 sequence (whole entry)

[3] = test system: Rattus norvegicus; assay: Induction of flat body posture in orally dosed rat as after 60 mins; type: functional; conditions: po, 1 h
In short: (§1)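 Compounds given po in H2O (10 mL/kg) to rats, five per dose, doses as free base. Forepaw treading sampled in 10 s per rat repeated 10 times over 10 min at 55-65 min. Present if uninterrupted for ≥3 s, responder if score ≥1. Flat body posture scored if present the whole period. […] Ratio is FBP ED50/FPT ED50.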

[4] = target: T3, 5-hydroxytryptamine receptor 1A (Rattus norvegicus, UniProt P19327); assay: Binding affinity to 5HT1A receptor in rat cortex membrane; type: cell membranes
T3 sequence (P19327 whole entry): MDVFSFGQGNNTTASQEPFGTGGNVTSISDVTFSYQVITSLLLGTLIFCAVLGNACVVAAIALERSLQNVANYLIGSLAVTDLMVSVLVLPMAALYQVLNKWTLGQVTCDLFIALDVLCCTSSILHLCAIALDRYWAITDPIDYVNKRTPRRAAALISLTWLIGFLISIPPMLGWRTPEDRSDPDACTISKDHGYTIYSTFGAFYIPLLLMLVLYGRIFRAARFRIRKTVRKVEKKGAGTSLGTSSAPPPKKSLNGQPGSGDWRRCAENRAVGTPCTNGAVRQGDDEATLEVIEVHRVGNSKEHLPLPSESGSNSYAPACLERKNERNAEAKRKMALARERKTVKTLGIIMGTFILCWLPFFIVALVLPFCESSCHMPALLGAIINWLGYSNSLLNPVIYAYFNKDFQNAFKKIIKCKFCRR

[5] = test system: Rattus norvegicus; assay: Induction of forepaw treading in orally dosed rat after 60 mins; type: functional; conditions: po, 1 h; in short: as §1
[6] = test system: Rattus norvegicus; assay: Antidepressant like activity in orally dosed rat after 60 mins by forced swimming test; type: functional; conditions: po, 1 h
In short: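 Porsolt-type test in rats: 15 min swim in a cylinder with 17 cm water at 25 °C, then 5 min retest 24 h later. Immobility scored blind. Vehicle po after session 1. Compound or vehicle po (10 mL/kg) 1 h before retest, n = 5-12 per dose, doses 0.01-40 mg/kg. Responders had immobility <138 s. […] MSD by Kruskal-Wallis then Dunn's test.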

[7] = species on record: Rattus norvegicus; assay: Ratio of ED50 for flat body posture induction in rat to ED50 for forepaw treading induction in rat
[8] = Bioavailability in rat; type: ADME, organism-based; conditions: in vivo
[9] = Bioavailability in dog; type: ADME, organism-based, Canis lupus familiaris; conditions: in vivo
[10] = Dissociation constant, pKa of the compound; type: physicochemical
[11] = Lipophilicity, log D of the compound; type: physicochemical; conditions: octanol/water
[12] = Bioavailability in orally dosed rat; type: ADME, organism-based; conditions: in vivo, po

CC(=O)Nc1cccc(N2CCN(CCCCNS(=O)(=O)CC3CCCCC3)CC2)c1 [NALUZOTAN]
Emax [1]: 6.6%
EC50 [2]: 93.3 nM
ED50 [3]: > 40 mg/kg
Ki [4]: 30.2 nM
ED50 [5]: > 40 mg/kg
ED50 [6]: > 40 mg/kg

O=C(c1ccc(F)c(Cl)c1)N1CCC(F)(CNCc2ncccn2)CC1
Ki [4]: 95.5 nM

O=C(O)c1ccc(CNCC2(F)CCN(C(=O)c3ccc(F)c(Cl)c3)CC2)nc1
Ki [4]: > 10000 nM

O=C(c1ccc(F)c(Cl)c1)N1CCC(F)(CNCc2ccc(CF)cn2)CC1
Emax [1]: 61%
EC50 [2]: 229 nM
ED50 [3]: 16 mg/kg
Ratio [7]: 2.6
Ki [4]: 1.2 nM
ED50 [5]: 6.1 mg/kg
ED50 [6]: 0.17 mg/kg

Cc1cnc(CNCC2(F)CCN(C(=O)c3ccc(F)c(Cl)c3)CC2)cn1
Ki [4]: 66.1 nM

O=C(c1ccc(F)c(Cl)c1)N1CCC(F)(CNCc2ccc(C(F)F)cn2)CC1
Emax [1]: 96.4%
EC50 [2]: 240 nM
ED50 [3]: 4.2 mg/kg
Ratio [7]: 1.7
Ki [4]: 3.8 nM
ED50 [5]: 2.5 mg/kg

Cc1ccc(CNCC2(F)CCN(C(=O)c3ccc(F)c(Cl)c3)CC2)nc1 [BEFIRADOL]
bioavailability [8]: > 70%
ED50 [3]: 1.4 mg/kg
bioavailability [9]: > 70%
pKa [10]: 6.4
logD [11]: 2.6
ED50 [5]: 0.38 mg/kg
ED50 [6]: 0.06 mg/kg

O=C(c1ccc(F)c(Cl)c1)N1CCC(F)(CNCc2nccc(-c3ccco3)n2)CC1
Emax [1]: 79%
EC50 [2]: 10 nM
Ki [4]: 0.427 nM
ED50 [6]: > 2.5 mg/kg

Cc1cnc(CNCC2(F)CCN(C(=O)c3ccc(F)c(Cl)c3)CC2)nc1
Emax [1]: 70.3%
EC50 [2]: 389 nM
ED50 [3]: 8.3 mg/kg
pKa [10]: 6.7
logD [11]: 1.5
bioavailability [12]: > 80%
Ratio [7]: 5.5
Ki [4]: 2.24 nM
ED50 [5]: 1.5 mg/kg
ED50 [6]: 0.05 mg/kg

COc1ccnc(CNCC2(F)CCN(C(=O)c3ccc(F)c(Cl)c3)CC2)n1
Emax [1]: 75.5%
EC50 [2]: 447 nM
Ki [4]: 6.46 nM

CCc1cnc(CNCC2(F)CCN(C(=O)c3ccc(F)c(Cl)c3)CC2)nc1
Ki [4]: 56.2 nM

O=C(c1ccc(F)c(Cl)c1)N1CCC(F)(CNCc2ncc(Cl)cn2)CC1
Emax [1]: 76%
EC50 [2]: 155 nM
Ki [4]: 3.39 nM
ED50 [6]: 0.03 mg/kg

O=c1[nH]c2ccccc2n1CCN1CCN(c2cccc(C(F)(F)F)c2)CC1 [FLIBANSERIN]
Emax [1]: 72%
EC50 [2]: 631 nM
ED50 [3]: 20 mg/kg
Ki [4]: 11.7 nM
ED50 [5]: > 40 mg/kg
ED50 [6]: > 320 mg/kg

CN(C)c1ccnc(CNCC2(F)CCN(C(=O)c3ccc(F)c(Cl)c3)CC2)n1
Emax [1]: 63.4%
EC50 [2]: 89.1 nM
Ki [4]: 2.29 nM

O=C(c1ccc(F)c(Cl)c1)N1CCC(F)(CNCc2ccc(CO)cn2)CC1
Emax [1]: 80%
EC50 [2]: 2040 nM
Ki [4]: 7.41 nM

O=C(c1ccc(F)c(Cl)c1)N1CCC(F)(CNCc2ccc(Cl)cn2)CC1
Emax [1]: 80.4%
EC50 [2]: 69.2 nM
ED50 [3]: 4.9 mg/kg
Ratio [7]: 1.3
Ki [4]: 0.692 nM
ED50 [5]: 3.8 mg/kg

CNc1nc(CNCC2(F)CCN(C(=O)c3ccc(F)c(Cl)c3)CC2)ncc1Cl
Emax [1]: 71.8%
EC50 [2]: 42.7 nM
Ki [4]: 0.741 nM
ED50 [6]: 0.32 mg/kg

O=C(c1ccc(F)c(Cl)c1)N1CCC(F)(CNCc2ncc(CO)cn2)CC1
Ki [4]: 117 nM

Cc1ccc(CNCC2(F)CCN(C(=O)c3ccc(F)c(Cl)c3)CC2)nn1
Emax [1]: 89.7%
EC50 [2]: 7940 nM
Ki [4]: 5.62 nM

CNc1ccnc(CNCC2(F)CCN(C(=O)c3ccc(F)c(Cl)c3)CC2)n1
Emax [1]: 58.8%
EC50 [2]: 309 nM
Ki [4]: 4.79 nM

O=C(c1ccc(F)c(Cl)c1)N1CCC(F)(CNCc2ncc(C(F)F)cn2)CC1
Emax [1]: 82.5%
EC50 [2]: 3630 nM
Ki [4]: 25.1 nM

CNc1nc(CNCC2(F)CCN(C(=O)c3ccc(F)c(Cl)c3)CC2)ncc1C
Emax [1]: 64.1%
EC50 [2]: 85.1 nM
Ki [4]: 1.74 nM

COC(=O)c1cnc(CNCC2(F)CCN(C(=O)c3ccc(F)c(Cl)c3)CC2)nc1
Ki [4]: 219 nM

CCCN(CCC)C1CCc2cccc(O)c2C1 (stereo unspecified) [8-OH-DPAT]
Emax [1]: 35.9%
ED50 [3]: > 40 mg/kg
ED50 [5]: 40 mg/kg
ED50 [6]: 0.75 mg/kg
